The record followed here is publication PMC7249612 (Biochemistry, 2016).

For assay [1], the system named is LoxA. It is filed as biochemical, Pseudomonas aeruginosa. Particulars: for Kcat / Km: substrate of LoxA, 25 mM HEPES pH 7.0.
For assay [2], the system named is LoxA. In words: LoxA secondary product profile. It is filed as biochemical, Pseudomonas aeruginosa. Particulars: 10 μM substrate; for times slower relative to the Kcat with AA: pH 7.0.
Assay [3] relates to LoxA. Nature of the assay: LoxA substrate preference. It is filed as biochemical, Pseudomonas aeruginosa. To be noted: initial rate at 10 μM substrate, pH 7.0, relative to AA. An outline of the steps:
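His6-tagged LoxA was expressed in E. coli BL21(DE3), purified on Ni-NTA, and dosed by iron content. About 7 nM enzyme started each reaction. Each fatty acid substrate was C18 HPLC-purified and used at 10 μM in 25 mM HEPES pH 7.0 without Triton X-100. Initial rate of conjugated diene formation was followed at 234 nm (ε 25000 M−1cm−1) and expressed relative to the AA rate.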

Assay [4] concerns P. aeruginosa biofilm growth on human airway epithelial cells. In words: Biotic biofilm assay on airway epithelial cells. It counts as cell-based, Pseudomonas aeruginosa. Particulars: recombinant protein delivered to airway epithelial cells. An outline of the steps:
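16HBE human bronchial epithelial cells were seeded at 7.4×10^4 per 6.5 mm transwell and polarized at air-liquid interface for 7 days. Cells were rinsed in MEM, and washed bacteria (wild-type PAO1 or loxA::Tn) were added at MOI 25–30. After 1 h, apical medium was replaced with MEM + 0.4% L-arginine for 5 h at 37 °C. Recombinant LoxA was added apically in MEM at increasing doses. Biofilms were released with 0.1% Triton X-100 and serially diluted for CFU/ml. Three experiments were run.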

The subject of assay [5] is P. aeruginosa biofilm growth. In words: Abiotic microtiter biofilm assay. It counts as cell-based, Pseudomonas aeruginosa. To be noted: 1 μg LoxA protein added to loxA mutant or wild-type bacteria. An outline of the steps:
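Wild-type PAO1 and loxA::Tn strains were grown overnight in Luria broth at 37 °C with 225 rpm shaking. Cultures were diluted 1:30 in minimal essential medium in 96-well plates, with or without 1 μg recombinant LoxA protein. Plates were incubated 24 h at 37 °C without agitation. Medium was removed, biofilms were washed and stained with crystal violet, and growth was read as absorbance at 550 nm.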

By Km is commonly meant the substrate concentration at which the rate is half of its maximum. For the molecule `CCCCC/C=C\C/C=C\CCCCCCCC(=O)O` [d31-LA], in the assay on LoxA [1], the Kcat is 0.9 (0.1) s^−1 and the Michaelis-Menten constant (Km) worked out at 100 µM.
In the case of `CCCCC/C=C\C/C=C\C/C=C\C=C\[C@@H](O)CCCC(=O)O` [5-HETE], the “times slower relative to the Kcat with AA” value in the assay with LoxA [2] is recorded as 100,000 times.
Still for that read-out and setting: the value for `CCCCCC(/C=C/C=C\C/C=C\C/C=C\CCCC(=O)O)OO` (centres unmarked) [15-HpETE, 15-hydroperoxyeicosatetraenoic acid] was 10,000 times; that for `CCCCCC=CCC=CCC=CC=CC(CCCC(=O)O)OO` (centres unmarked) [5-HpETE, 5-hydroperoxyeicosatetraenoic acid] was 100,000 times.
The same measure, in the same setting: with `CCCCC[C@H](O)/C=C/C=C\C/C=C\C/C=C\CCCC(=O)O` [15-HETE] the figure was 100,000 times.
Consider `CCCCC/C=C\C/C=C\C/C=C\C/C=C\CCCC(=O)O` [AA, arachidonic acid], for which the “Relative Kcat” value in the assay on LoxA [2] (Kcat of LoxA with AA set to 1, unitless) amounted to 1. Also, in the assay with LoxA [3], the “% AA Rate (10 μM)” value came to 100%.
With `CCCCC/C=C\C/C=C\CCCCCCCC(=O)O` [LA, linoleic acid], in the assay with LoxA [1] (noncompetitive, LA versus perdeuterated LA), the “KIE for Kcat” value is recorded as 32 +/− 6. In the assay on LoxA [1], the Kcat is 28 (2) s^−1 and the Michaelis constant (Km) was found to be 7 µM. Also, the “% AA Rate (10 μM)” value with LoxA [3] was 72(10) %.

B1: LoxA protein: purified recombinant P. aeruginosa 15-lipoxygenase added to biofilm assays (protein, UniProt Q9I4G8 20-685, looked up)
Lipoxygenase LoxA: NDSIFFSPLKYLGAEQQRSIDASRSLLDNLIPPSLPQYDNLAGKLARRAVLTSKKLVYVWTENFGNVKGVPMARSVPLGELPNVDWLLKTAGVIVELIVNFVASLPASAAAQFERIATGLSGDLEAARQVHEALLEEAKNDPAAAGSLLLRFTELQTRVIAILTRVGLLVDDILKSASNLVTQRGQGDGLNRFRAVFGTLRLPEVADSFRDDEAFAYWRVAGPNPLLIRRVDALPANFPLGEEQFRRVMGADDSLLEAAASRRLYLLDYAELGKLAPSGAVDKLLTGTGFAYAPIALFALGKDRARLLPVAIQCGQDPATHPMFVRPAESESDLYWGWQMAKTVVQVAEENYHEMFVHLAQTHLVSEAFCLATQRTLAPSHPLHVLLAPHFEGTLFINEGAARILLPSAGFIDVMFAAPIQDTQATAGGNRLGFDFYRGMLPESLKARNVDDPLALPDYPYRDDGLLVWNAIRQWAADYVAVYYASDGDVTADVELAAWVGEVIGSGKVAGFRPITGRSQLVEVLTMVIFTASAQHAAVNFPQPSMMTYAPAICAMSAAPAPDSPSGKSEADWLKMMPPTLVALEKVNIYHLLGSVYHGRLGDYRQTGFPYAPVFSDRRVTASGGPLERFQARLKEVEATIRTRNQARRRPYEYLLPSRIPASTNI
Consider B1, for which the “effect on biotic biofilm growth of loxA transposon mutant” value in assay [4] is “This decrease could be complemented”. For the same molecule, the “effect on abiotic biofilm growth” value in assay [5] was “did not alter biofilm growth”.
